Measurements published in ChEMBL document CHEMBL1140829, “1-Aminoindanes as novel motif with potential atypical antipsychotic properties” (Bioorg Med Chem Lett, 2008).
Blank lines part the entries; values can stand above or below the molecule they belong to.

Key:
[1] = biological target: T1, Alpha-1A adrenergic receptor (Rattus norvegicus, UniProt P43140); test: Displacement of [3H]prazosin from rat adrenergic alpha1A receptor expressed in fibroblast cells; type: cell-based
T1 sequence (P43140 whole entry): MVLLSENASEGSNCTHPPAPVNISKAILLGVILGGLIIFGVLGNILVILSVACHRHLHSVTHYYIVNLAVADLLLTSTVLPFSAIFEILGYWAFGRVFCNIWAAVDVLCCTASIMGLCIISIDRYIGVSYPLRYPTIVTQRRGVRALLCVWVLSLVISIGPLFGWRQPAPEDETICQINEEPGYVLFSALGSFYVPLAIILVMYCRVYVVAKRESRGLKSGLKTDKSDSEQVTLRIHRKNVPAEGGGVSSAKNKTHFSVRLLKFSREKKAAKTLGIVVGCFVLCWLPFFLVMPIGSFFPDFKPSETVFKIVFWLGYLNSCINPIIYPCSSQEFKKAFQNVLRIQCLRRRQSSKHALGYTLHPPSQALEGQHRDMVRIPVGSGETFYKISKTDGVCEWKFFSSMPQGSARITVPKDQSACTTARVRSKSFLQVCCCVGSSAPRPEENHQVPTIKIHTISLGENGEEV
Outline: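 Cloned rat alpha1a receptor in fibroblast cell membranes; [3H]prazosin as radioligand, incubated with or without a range of compound concentrations. Filtration under vacuum removed free label; bound measured by liquid scintillation counting. Percent inhibition of specific binding vs concentration fit by nonlinear regression for IC50.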

[2] = biological target: 5-hydroxytryptamine receptor 2A (Homo sapiens, UniProt P28223); test: Displacement of [3H]ketanserin from human 5HT2A receptor expressed in Swiss 3T3 cells; type: cell-based
Chain of 5-hydroxytryptamine receptor 2A (P28223 whole entry): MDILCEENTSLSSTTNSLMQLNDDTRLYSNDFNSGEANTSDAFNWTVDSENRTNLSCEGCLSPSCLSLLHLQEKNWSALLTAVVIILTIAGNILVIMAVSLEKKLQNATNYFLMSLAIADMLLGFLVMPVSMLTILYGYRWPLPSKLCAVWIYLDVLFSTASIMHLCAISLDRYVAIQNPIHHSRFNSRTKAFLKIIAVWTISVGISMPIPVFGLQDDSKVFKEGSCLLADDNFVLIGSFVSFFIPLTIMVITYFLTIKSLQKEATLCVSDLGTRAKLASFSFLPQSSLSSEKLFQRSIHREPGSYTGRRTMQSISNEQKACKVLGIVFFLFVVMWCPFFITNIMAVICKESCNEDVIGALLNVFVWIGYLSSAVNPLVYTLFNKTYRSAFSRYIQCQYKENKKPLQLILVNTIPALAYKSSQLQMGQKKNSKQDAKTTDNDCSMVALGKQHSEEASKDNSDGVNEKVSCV
Outline: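 Membranes from Swiss 3T3 cells expressing human 5-HT2A, labeled with [3H]ketanserin, incubated with or without varying compound concentrations. Vacuum filtration separated unbound label; bound label read by liquid scintillation. IC50 from nonlinear-regression fit of concentration vs percent inhibition of specific binding. Ki reported as geometric mean of at least three experiments.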

[3] = biological target: T2, 5-hydroxytryptamine receptor 1A (Homo sapiens) (UniProt P08908); test: (§1) Displacement of [3H]8OHDPAT from human 5HT1A receptor
T2 sequence (whole entry): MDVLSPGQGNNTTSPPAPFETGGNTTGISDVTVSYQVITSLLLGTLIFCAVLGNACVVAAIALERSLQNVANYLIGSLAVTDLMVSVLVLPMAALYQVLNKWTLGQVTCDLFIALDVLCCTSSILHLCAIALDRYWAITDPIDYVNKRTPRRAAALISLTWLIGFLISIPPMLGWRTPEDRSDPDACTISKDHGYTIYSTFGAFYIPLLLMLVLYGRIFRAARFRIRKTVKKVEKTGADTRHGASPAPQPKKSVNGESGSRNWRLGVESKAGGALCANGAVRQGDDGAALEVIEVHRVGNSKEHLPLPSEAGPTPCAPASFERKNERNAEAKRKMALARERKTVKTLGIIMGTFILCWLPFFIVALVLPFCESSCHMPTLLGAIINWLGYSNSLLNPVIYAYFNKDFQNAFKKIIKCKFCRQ
Outline: (§2)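 Radioligand competition binding on cloned human receptor membranes: [3H]8-OH-DPAT for 5-HT1A; CHO-cell D2L membranes with [3H]spiperone. Membranes plus radioligand with or without varying compound concentrations. Bound and free separated by vacuum filtration; bound counted by liquid scintillation. Concentration–percent inhibition of specific binding fit by nonlinear regression to IC50.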

[4] = biological target: T3, 5-hydroxytryptamine receptor 1A (Homo sapiens, UniProt P08908); test: as §1; outline: as §2
T3 sequence (P08908 whole entry): T2 sequence (whole entry)

[5] = biological target: T4, D(2) dopamine receptor (Homo sapiens, UniProt P14416); test: Displacement of [3H]spiperone from human D2L receptor expressed in CHO cells; type: cell-based; outline: as §2
T4 sequence (P14416 whole entry): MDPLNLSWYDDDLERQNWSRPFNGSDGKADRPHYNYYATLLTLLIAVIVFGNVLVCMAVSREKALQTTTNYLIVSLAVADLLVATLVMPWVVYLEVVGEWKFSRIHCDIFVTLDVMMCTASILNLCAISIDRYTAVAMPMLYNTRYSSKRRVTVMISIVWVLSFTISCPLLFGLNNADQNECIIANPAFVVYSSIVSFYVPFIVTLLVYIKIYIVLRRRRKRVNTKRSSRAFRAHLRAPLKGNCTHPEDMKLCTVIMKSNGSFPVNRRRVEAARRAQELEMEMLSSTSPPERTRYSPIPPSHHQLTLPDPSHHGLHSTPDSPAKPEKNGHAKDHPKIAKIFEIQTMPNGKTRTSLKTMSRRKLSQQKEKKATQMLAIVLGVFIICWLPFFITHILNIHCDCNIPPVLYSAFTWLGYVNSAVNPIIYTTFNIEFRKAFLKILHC

[6] = biological target: Voltage-gated inwardly rectifying potassium channel KCNH2 (Homo sapiens, UniProt Q12809); test: Displacement of [3H]dofetilide from human ERG channel expressed in HEK293 cells; type: cell-based
Chain of Voltage-gated inwardly rectifying potassium channel KCNH2 (Q12809 whole entry): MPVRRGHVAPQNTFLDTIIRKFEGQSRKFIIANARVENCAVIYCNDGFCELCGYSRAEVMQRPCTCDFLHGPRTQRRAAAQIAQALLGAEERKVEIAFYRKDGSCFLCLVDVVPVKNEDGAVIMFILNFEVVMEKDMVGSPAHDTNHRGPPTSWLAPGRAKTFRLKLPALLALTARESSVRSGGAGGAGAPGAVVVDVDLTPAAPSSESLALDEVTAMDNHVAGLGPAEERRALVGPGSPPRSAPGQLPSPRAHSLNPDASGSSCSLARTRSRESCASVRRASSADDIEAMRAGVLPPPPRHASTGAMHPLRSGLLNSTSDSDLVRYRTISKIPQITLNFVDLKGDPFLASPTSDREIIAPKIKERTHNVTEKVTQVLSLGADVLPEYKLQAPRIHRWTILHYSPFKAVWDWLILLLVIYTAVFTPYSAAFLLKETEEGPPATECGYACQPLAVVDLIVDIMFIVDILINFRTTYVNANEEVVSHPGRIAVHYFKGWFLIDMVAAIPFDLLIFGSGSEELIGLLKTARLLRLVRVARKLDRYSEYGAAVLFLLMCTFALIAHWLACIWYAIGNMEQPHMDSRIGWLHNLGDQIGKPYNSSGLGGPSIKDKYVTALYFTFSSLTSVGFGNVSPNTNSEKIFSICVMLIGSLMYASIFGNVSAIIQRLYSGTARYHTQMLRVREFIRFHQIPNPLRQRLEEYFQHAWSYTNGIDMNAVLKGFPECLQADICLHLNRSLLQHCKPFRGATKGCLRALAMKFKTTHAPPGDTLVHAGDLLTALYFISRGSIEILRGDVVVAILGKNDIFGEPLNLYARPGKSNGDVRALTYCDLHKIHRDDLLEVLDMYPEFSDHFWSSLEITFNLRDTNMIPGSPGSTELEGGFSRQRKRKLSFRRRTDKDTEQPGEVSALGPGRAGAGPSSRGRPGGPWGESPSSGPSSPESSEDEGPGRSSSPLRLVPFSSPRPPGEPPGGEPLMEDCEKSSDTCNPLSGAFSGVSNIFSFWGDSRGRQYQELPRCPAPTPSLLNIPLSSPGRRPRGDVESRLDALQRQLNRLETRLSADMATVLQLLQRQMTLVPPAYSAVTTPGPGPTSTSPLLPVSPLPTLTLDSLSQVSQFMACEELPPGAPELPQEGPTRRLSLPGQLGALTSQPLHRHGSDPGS

[7] = biological target: T4, D(2) dopamine receptor; test: Displacement of [3H]spiperone from human D2L receptor expressed in CHO cells at 100 nM; type: cell-based

SMILES: O=C(NC1CCc2ccc(CCN3CCN(c4nsc5ccccc45)CC3)cc21)c1ccc(Cl)cc1 (centres undefined)
Ki [1]: 5.64 nM
Ki [2]: 0.1 nM
Intrinsic activity [3]: 60%
Ki [4]: 56 nM
Ki [5]: 5 nM
Ki [6]: 166 nM

SMILES: Cc1ccc(C(=O)NC2CCc3ccc(CCN4CCN(c5nsc6ccccc56)CC4)cc32)cc1 (centres undefined)
Ki [1]: 13.5 nM
Ki [2]: 3 nM
Ki [4]: 28.1 nM
Ki [5]: 15 nM
Ki [6]: 194 nM

SMILES: O=C(NC1CCc2ccc(CCN3CCN(c4nsc5ccccc45)CC3)cc21)c1cccnc1 (centres undefined)
Ki [1]: 3.31 nM
Ki [2]: 0.95 nM
Ki [4]: 4.5 nM
Ki [5]: 6 nM
Ki [6]: 358 nM

SMILES: O=C(Cc1ccccc1)NC1CCc2ccc(CCN3CCN(c4nsc5ccccc45)CC3)cc21 (centres undefined)
Ki [1]: 5.27 nM
Ki [2]: 0.04 nM
Intrinsic activity [3]: 60%
Ki [4]: 20.9 nM
Ki [5]: 26 nM

SMILES: O=C(CCc1ccccc1)NC1CCc2ccc(CCN3CCN(c4nsc5ccccc45)CC3)cc21 (centres undefined)
Ki [1]: 10.3 nM
Ki [2]: 0.95 nM
Intrinsic activity [3]: 60%
Ki [4]: 37.2 nM
Ki [5]: 33 nM

SMILES: CCCC(=O)NC1CCc2ccc(CCN3CCN(c4nsc5ccccc45)CC3)cc21 (centres undefined)
Ki [1]: 3.96 nM
Ki [2]: 0.45 nM
Intrinsic activity [3]: 60%
Ki [4]: 5.5 nM
Ki [5]: 27 nM

SMILES: O=C(NC1CCc2ccc(CCN3CCN(c4nsc5ccccc45)CC3)cc21)c1ccc(F)cc1 (centres undefined)
Ki [1]: 10.3 nM
Ki [2]: 2.45 nM
Ki [4]: 66.7 nM
Ki [5]: 6 nM
Ki [6]: 78 nM

SMILES: O=C(NC1CCc2ccc(CCN3CCN(c4nsc5ccccc45)CC3)cc21)c1ccccc1 (centres undefined)
Ki [1]: 10.9 nM
Ki [2]: 4.75 nM
Ki [4]: 41.8 nM
Ki [5]: 22 nM

SMILES: CC(C)C(=O)NC1CCc2ccc(CCN3CCN(c4nsc5ccccc45)CC3)cc21 (centres undefined)
Ki [1]: 3.61 nM
Ki [2]: 0.75 nM
Ki [4]: 12 nM
Ki [5]: 67 nM
Ki [6]: 278 nM

SMILES: O=C(NC1CCc2cc(CCN3CCN(c4nsc5ccccc45)CC3)ccc21)c1ccc(F)cc1 (centres undefined)
Ki [1]: 15.6 nM
Ki [2]: 1.65 nM
Intrinsic activity [3]: 60%
Ki [4]: 7.8 nM
Ki [5]: 10 nM
Ki [6]: 135 nM

SMILES: O=C(NC1CCc2cc(CCN3CCN(c4nsc5ccccc45)CC3)ccc21)c1cccnc1 (centres undefined)
Ki [1]: 17.4 nM
Ki [2]: 0.68 nM
Intrinsic activity [3]: 60%
Ki [4]: 7.7 nM
Ki [5]: 5 nM
Ki [6]: 202 nM

The next molecules have a lower Ki [1] than those just listed; values first:

Ki [1]: 2.22 nM
Ki [2]: 0.3 nM
Intrinsic activity [3]: 60%
Ki [4]: 12 nM
Ki [5]: 21 nM
SMILES: O=C(NC1CCc2ccc(CCN3CCN(c4nsc5ccccc45)CC3)cc21)C1CC1 (centres undefined)
Ki [6]: 35 nM

Ki [1]: 0.3 nM
Ki [2]: 0.15 nM
Intrinsic activity [3]: 60%
Ki [4]: 1 nM
Ki [5]: 8 nM
SMILES: O=C(NC1CCc2cc(CCN3CCN(c4nsc5ccccc45)CC3)ccc21)C(F)(F)F (centres undefined)

Ki [1]: 0.45 nM
Ki [2]: 0.25 nM
Activity [7]: 21%
Intrinsic activity [3]: 60%
Ki [4]: 2 nM
SMILES: CCC(=O)NC1CCc2cc(CCN3CCN(c4nsc5ccccc45)CC3)ccc21 (centres undefined)
Ki [6]: 184 nM

Ki [1]: 1.34 nM
Ki [2]: 0.01 nM
Intrinsic activity [3]: 60%
Ki [4]: 7.5 nM
Ki [5]: 22 nM
SMILES: CC(=O)NC1CCc2ccc(CCN3CCN(c4nsc5ccccc45)CC3)cc21 (centres undefined)
Ki [6]: 885 nM

Ki [1]: 0.9 nM
Ki [2]: 0.5 nM
Activity [7]: 21%
Intrinsic activity [3]: 60%
Ki [4]: 2 nM
SMILES: CCCC(=O)NC1CCc2cc(CCN3CCN(c4nsc5ccccc45)CC3)ccc21 (centres undefined)
Ki [6]: 269 nM

Ki [1]: 1.88 nM
Ki [2]: 0.08 nM
Ki [4]: 6.5 nM
SMILES: O=C(NC1CCc2ccc(CCN3CCN(c4nsc5ccccc45)CC3)cc21)c1ccno1 (centres undefined)
Ki [6]: 150 nM

Ki [1]: 1.38 nM
Ki [2]: 0.55 nM
Ki [4]: 7.9 nM
Ki [5]: 5 nM
SMILES: O=C(NC1CCc2ccc(CCN3CCN(c4nsc5ccccc45)CC3)cc21)c1ccco1 (centres undefined)
Ki [6]: 35 nM

Ki [1]: 0.73 nM
Ki [2]: 0.45 nM
Activity [7]: 27%
Ki [4]: 2 nM
SMILES: O=C(NC1CCc2cc(CCN3CCN(c4nsc5ccccc45)CC3)ccc21)C1CC1 (centres undefined)
Ki [6]: 137 nM

Ki [1]: 0.49 nM
Ki [2]: 0.65 nM
Activity [7]: 17%
Ki [4]: 1 nM
SMILES: CC(C)C(=O)NC1CCc2cc(CCN3CCN(c4nsc5ccccc45)CC3)ccc21 (centres undefined)
Ki [6]: 219 nM

Ki [1]: 0.5 nM
Ki [4]: 4 nM
SMILES: O=C1Cc2cc(CCN3CCN(c4nsc5ccccc45)CC3)c(Cl)cc2N1 [ZIPRASIDONE]
Activity ([6]; human, hek293): Not Active

Ki [1]: 3.18 nM
Ki [2]: 0.33 nM
Intrinsic activity [3]: 60%
Ki [4]: 1.1 nM
Ki [5]: 15 nM
SMILES: CC(=O)NC1CCc2cc(CCN3CCN(c4nsc5ccccc45)CC3)ccc21 (centres undefined)
Ki [6]: 2200 nM

Ki [1]: 2.72 nM
Ki [2]: 0.09 nM
Intrinsic activity [3]: 60%
Ki [4]: 2 nM
Ki [5]: 21 nM
SMILES: NC1CCc2ccc(CCN3CCN(c4nsc5ccccc45)CC3)cc21 (centres undefined)
Ki [6]: 616 nM

Ki [1]: 1.92 nM
Ki [4]: 4.9 nM
Ki [5]: 10 nM
SMILES: O=C(NC1CCc2ccc(CCN3CCN(c4nsc5ccccc45)CC3)cc21)C(F)(F)F (centres undefined)
Ki [6]: 101 nM

Ki [1]: 3.03 nM
Ki [2]: 0.01 nM
Ki [4]: 5 nM
Ki [5]: 34 nM
SMILES: CCC(=O)NC1CCc2ccc(CCN3CCN(c4nsc5ccccc45)CC3)cc21 (centres undefined)
Ki [6]: 164 nM
